Test results: PubChem BioAssay AID488974 (NMMLSC, 2010)
pEC50: −log10 of the molar value. Activity calls are given as the source filed them.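 Rule for the calls: active = ratio of toxic midpoint dose to chemo-reversal midpoint dose above 10, among compounds with toxic midpoint under 15 µM; inactive = the rest.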

System: Igrove/Jurkat-DNR chemoreversal, trypan blue viability, 7 d
Assay: chemoreversal in ABCG2 cells, dose response, ABC transporter inhibitor project, paired ABCB1 counter-screen, SAR hit validation (AID 488974)
Settings: for CC50: measured here: toxicity in resistant cells alone
Outline: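 System: drug-resistant human Igrove (ABCG2 arm) and Jurkat/DNR (ABCB1 counterscreen) cells / Quantity: 100,000 cells/mL / Also added: fixed selective agents mitoxantrone (Igrove) and daunorubicin (Jurkat/DNR) / Doses: test compound dose series spanning 0.1–100 µM / Incubation: compound exposure over 7 days / Signal: trypan blue exclusion with cell counting by light microscopy / Measure: chemo-reversal 50% viability concentration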

Row | Structure (SMILES) | EC50 | CC50 [µM] | pEC50
1 | O=C(c1ccco1)N1CCN(c2cc(-c3ccccc3)nc3cc(-c4cccc(F)c4)nn23)CC1 | 0.76 µM (inactive) | 8.25 | 
2 | Cc1cc(N2CCN(C(=O)c3ccco3)CC2)n2nc(C)c(-c3ccccc3)c2n1 |  | 22.3 | 5.66
3 | COc1cccc(-c2cc3nc(C)c(C)c(N4CCN(Cc5ccco5)CC4)n3n2)c1 |  | > 100 | 7.05
4 | COc1cc(OC)cc(-c2cc3nc(C)c(C)c(N4CCN(C(=O)c5ccoc5)CC4)n3n2)c1 |  | > 100 | 6.02
5 | O=C(c1ccoc1)N1CCN(c2cc(-c3ccco3)nc3cc(-c4cccc(Cl)c4)nn23)CC1 | 1.38 µM (inactive) | 10.8 | 
6 | Cc1nc2cc(-c3cccc(Cl)c3)nn2c(N2CCN(C(=O)c3ccco3)CC2)c1C |  | 47.4 | 6.77
7 | O=C(c1ccoc1)N1CCN(c2cc(-c3cccnc3)nc3cc(-c4cccc(Cl)c4)nn23)CC1 | 0.02 µM (inactive) | 5.77 | 
8 | COc1cccc(C(=O)N2CCN(c3cc(-c4ccccc4)nc4cc(-c5cccc(Cl)c5)nn34)CC2)c1 |  | > 101 | 6.68
9 | Cc1nc2cc(-c3cccc(Cl)c3)nn2c(N2CCN(C(=O)c3ccoc3)CC2)c1C |  | > 100 | 6.22
10 | O=C(c1ccoc1)N1CCN(c2cc(-c3ccncc3)nc3cc(-c4cccc(Cl)c4)nn23)CC1 |  | 57.8 | 6.05
11 | Cc1cc(N2CCN(C(=O)c3ccco3)CC2)n2nc(-c3ccccc3)nc2n1 | 2.94 µM (inactive) | 16.2 | 
12 | Cc1cc(N2CCN(C(=O)c3ccco3)CC2)n2nc(-c3ccc(F)cc3)cc2n1 |  | 40.4 | 6.85
13 | COc1ccc(-c2cc3nc(-c4ccccc4)cc(N4CCN(C(=O)c5ccoc5)CC4)n3n2)cc1 |  | > 100 | 6.42
14 | O=C(c1ccoc1)N1CCN(c2cc(-c3ccco3)nc3cc(-c4ccccc4)nn23)CC1 |  | 18.3 | 6.51
15 | COc1ccc(-c2cc3nc(C)c(C)c(N4CCN(C(=O)c5ccco5)CC4)n3n2)cc1 | 1.44 µM (inactive) | 10.5 | 
16 | O=C(c1ccco1)N1CCN(c2cc(Cc3ccccc3)nc3cc(-c4cccc(Cl)c4)nn23)CC1 | 1.38 µM (inactive) | 10.5 | 
17 | Cc1nc2cc(-c3ccc(F)cc3)nn2c(N2CCN(C(=O)c3ccco3)CC2)c1C | 0.12 µM (inactive) | 5.33 | 
18 | COc1ccc(-c2cc3nc(-c4ccccc4)cc(N4CCN(C(=O)c5ccccc5)CC4)n3n2)cc1 |  | 82.6 | 6.70
19 | COc1cccc(-c2cc3nc(C)c(C)c(N4CCN(C(=O)c5ccoc5)CC4)n3n2)c1 |  | > 100 | 6.12

Row | Structure (SMILES) | EC50 | CC50 [µM] | pEC50
20 | CC(=O)N1CCN(c2c(C)c(C)nc3cc(-c4cccc(F)c4)nn23)CC1 |  | > 100 | 6.14
21 | Cc1ccc(-c2cc3nc(-c4ccccc4)cc(N4CCN(C(=O)c5ccoc5)CC4)n3n2)cc1 |  | 86 | 6.35
22 | Cc1nc2cc(-c3ccc4c(c3)OCO4)nn2c(N2CCN(C(=O)c3ccoc3)CC2)c1C |  | > 100 | 5.79
23 | O=C(c1ccco1)N1CCN(c2cc(-c3ccccc3)nc3cc(-c4cccc(Cl)c4)nn23)CC1 | 0.14 µM (inactive) | 6 | 
24 | O=C(Cc1ccccc1)N1CCN(c2cc(-c3ccccc3)nc3cc(-c4cccc(Cl)c4)nn23)CC1 |  | > 100 | 6.22
25 | O=C(c1cccnc1)N1CCN(c2cc(-c3ccccc3)nc3cc(-c4cccc(Cl)c4)nn23)CC1 | 0.13 µM (inactive) | 10.3 | 
26 | O=C(c1ccoc1)N1CCN(c2cc(-c3ccccc3)nc3cc(-c4ccncc4)nn23)CC1 |  | 22.3 | 5.82
27 | COc1cccc(-c2cc(N3CCN(C(=O)c4ccoc4)CC3)n3nc(-c4cccc(OC)c4)cc3n2)c1 |  | > 100 | 6.17
28 | O=C(C1CCCO1)N1CCN(c2c3c(nc4cc(-c5cccc(F)c5)nn24)CCCC3)CC1 (centres undefined) |  | 17.5 | 6.70
29 | COc1ccc(-c2[nH]nc3nc(N4CCN(C(=O)c5ccoc5)CC4)cc(C(F)(F)F)c23)cc1 | 0.46 µM (inactive) | 1.31 | 
30 | Cc1nc2cc(-c3cccc(Cl)c3)nn2c(N2CCN(C(=O)c3ccsc3)CC2)c1C | 0.49 µM (inactive) | 14.9 | 
31 | COc1ccc(-c2cc3nc(C)c(C)c(N4CCN(C(C)=O)CC4)n3n2)cc1 |  | 81.7 | 5.48
32 | COc1ccc(-c2cc3nc(-c4ccccc4)cc(N4CCN(C(=O)c5ccsc5)CC4)n3n2)cc1 |  | 30.6 | 6.77
33 | Cc1nc2ncnn2c(N2CCN(C(=O)c3ccco3)CC2)c1Cc1ccccc1 | 10.1 µM (inactive) | > 100 | 
34 | COc1cccc(-c2cc3nc(-c4ccco4)cc(N4CCN(C(=O)c5ccoc5)CC4)n3n2)c1 |  | > 100 | 6.00
35 | O=C(c1ccncc1)N1CCN(c2cc(-c3ccccc3)nc3cc(-c4cccc(Cl)c4)nn23)CC1 |  | 28.3 | 6.82
36 | O=C(c1ccco1)N1CCN(c2c3c(nc4cc(-c5cccc(F)c5)nn24)CCCC3)CC1 | 0.39 µM (inactive) | 5.77 | 
37 | COc1ccccc1-c1cc2nc(-c3ccccc3)cc(N3CCN(C(=O)c4ccoc4)CC3)n2n1 | 0.49 µM (inactive) | 6.5 | 
